Test results as given in ChEMBL document CHEMBL4414558, “Dehydroabietylamine Ureas and Thioureas as Tyrosyl-DNA Phosphodiesterase 1 Inhibitors That Enhance the Antitumor Effect of Temozolomide on Glioblastoma Cells” (J Nat Prod, 2019).

How the values were obtained:
[1] = target: Tyrosyl-DNA phosphodiesterase 1 (Homo sapiens, UniProt Q9NUW8); assay: Inhibition of recombinant TDP1 (unknown origin) using 5'-(5,6 FAM-aac gtc agg gtc ttc c-BHQ1)-3' as substrate measured every 55 secs for 8 mins by fluorescence based assay
Sequence of Tyrosyl-DNA phosphodiesterase 1 (Homo sapiens, UniProt Q9NUW8) (Q9NUW8 whole entry): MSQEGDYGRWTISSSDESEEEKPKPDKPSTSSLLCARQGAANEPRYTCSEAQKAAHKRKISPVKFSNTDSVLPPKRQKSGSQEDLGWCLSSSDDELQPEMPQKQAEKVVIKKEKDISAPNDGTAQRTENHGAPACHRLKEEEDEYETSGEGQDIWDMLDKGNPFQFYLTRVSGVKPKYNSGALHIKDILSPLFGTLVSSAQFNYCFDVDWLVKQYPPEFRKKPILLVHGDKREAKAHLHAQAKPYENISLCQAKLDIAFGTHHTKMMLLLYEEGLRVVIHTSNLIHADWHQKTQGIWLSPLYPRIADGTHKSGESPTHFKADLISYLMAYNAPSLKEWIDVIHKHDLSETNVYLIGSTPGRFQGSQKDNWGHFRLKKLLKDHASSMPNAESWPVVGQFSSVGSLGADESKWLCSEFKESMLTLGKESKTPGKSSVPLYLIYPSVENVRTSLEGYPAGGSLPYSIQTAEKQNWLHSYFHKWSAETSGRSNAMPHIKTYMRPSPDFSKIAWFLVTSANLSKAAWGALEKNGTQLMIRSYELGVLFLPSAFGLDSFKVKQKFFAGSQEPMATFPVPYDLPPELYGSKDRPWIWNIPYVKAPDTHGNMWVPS
Outline: (§1)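 Purified TDP1, either wild-type or the H493R mutant, tested against the fluorogenic substrate. The IC50 is the compound concentration that cuts enzyme activity by 50%.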

[2] = target: Poly [ADP-ribose] polymerase 1 (Homo sapiens) (UniProt P09874); assay: Inhibition of PARP1 (unknown origin) assessed as residual activity at 100 uM relative to control
Sequence of Poly [ADP-ribose] polymerase 1 (Homo sapiens) (P09874 whole entry): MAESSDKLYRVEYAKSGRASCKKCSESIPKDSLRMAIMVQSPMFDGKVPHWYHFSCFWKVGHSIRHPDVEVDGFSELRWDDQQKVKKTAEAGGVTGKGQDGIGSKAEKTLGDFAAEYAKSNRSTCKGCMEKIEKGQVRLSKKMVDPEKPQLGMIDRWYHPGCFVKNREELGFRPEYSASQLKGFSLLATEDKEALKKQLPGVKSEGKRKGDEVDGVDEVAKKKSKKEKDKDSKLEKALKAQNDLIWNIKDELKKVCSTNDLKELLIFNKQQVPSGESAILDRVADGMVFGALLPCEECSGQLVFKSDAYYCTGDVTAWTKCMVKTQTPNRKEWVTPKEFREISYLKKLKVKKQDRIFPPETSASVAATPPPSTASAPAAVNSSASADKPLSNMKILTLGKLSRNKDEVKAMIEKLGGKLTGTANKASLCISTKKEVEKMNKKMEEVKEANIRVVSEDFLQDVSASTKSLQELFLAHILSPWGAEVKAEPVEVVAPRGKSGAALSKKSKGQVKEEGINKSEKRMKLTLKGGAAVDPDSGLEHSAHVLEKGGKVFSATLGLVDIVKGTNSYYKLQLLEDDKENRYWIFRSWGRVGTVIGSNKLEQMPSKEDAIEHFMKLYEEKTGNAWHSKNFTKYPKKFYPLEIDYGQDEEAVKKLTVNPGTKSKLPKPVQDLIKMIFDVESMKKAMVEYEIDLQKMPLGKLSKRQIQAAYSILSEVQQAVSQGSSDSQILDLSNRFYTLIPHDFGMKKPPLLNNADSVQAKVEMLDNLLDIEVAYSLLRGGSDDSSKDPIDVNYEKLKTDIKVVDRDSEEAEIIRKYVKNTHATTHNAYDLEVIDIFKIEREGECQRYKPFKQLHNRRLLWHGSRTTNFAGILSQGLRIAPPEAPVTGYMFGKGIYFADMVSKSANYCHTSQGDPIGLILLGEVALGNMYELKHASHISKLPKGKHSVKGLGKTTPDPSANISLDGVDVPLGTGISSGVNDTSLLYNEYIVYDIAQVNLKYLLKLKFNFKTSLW

[3] = target: Poly [ADP-ribose] polymerase 2 (Homo sapiens) (UniProt Q9UGN5); assay: Inhibition of PARP2 (unknown origin) assessed as residual activity at 100 uM relative to control
Sequence of Poly [ADP-ribose] polymerase 2 (Homo sapiens) (Q9UGN5 whole entry): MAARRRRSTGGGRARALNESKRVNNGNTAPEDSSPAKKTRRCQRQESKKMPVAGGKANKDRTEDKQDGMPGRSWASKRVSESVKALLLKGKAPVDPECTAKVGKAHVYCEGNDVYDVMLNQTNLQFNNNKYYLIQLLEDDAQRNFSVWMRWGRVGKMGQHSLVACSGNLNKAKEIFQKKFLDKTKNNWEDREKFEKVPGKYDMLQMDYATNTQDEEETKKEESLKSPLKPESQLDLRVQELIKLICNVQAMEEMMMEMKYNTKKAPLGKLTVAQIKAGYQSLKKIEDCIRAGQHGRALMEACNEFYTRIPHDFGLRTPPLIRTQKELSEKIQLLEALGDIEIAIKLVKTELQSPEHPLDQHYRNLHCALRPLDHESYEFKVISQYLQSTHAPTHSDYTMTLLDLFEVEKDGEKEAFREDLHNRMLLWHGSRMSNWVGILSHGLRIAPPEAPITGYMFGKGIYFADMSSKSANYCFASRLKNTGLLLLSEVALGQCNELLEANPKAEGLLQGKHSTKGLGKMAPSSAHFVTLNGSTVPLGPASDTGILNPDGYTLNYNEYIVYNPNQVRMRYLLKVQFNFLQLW

[4] = target: Tyrosyl-DNA phosphodiesterase 1 (Homo sapiens, UniProt Q9NUW8, H493R); assay: Inhibition of recombinant TDP1 H493R mutant (unknown origin) using 5'-(5,6 FAM-aac gtc agg gtc ttc c-BHQ1)-3' as substrate measured every 55 secs for 8 mins by fluorescence based assay; outline: as §1
Sequence of Tyrosyl-DNA phosphodiesterase 1 (Homo sapiens, UniProt Q9NUW8, H493R) (Q9NUW8 whole entry H493R): as the sequence (Q9NUW8 whole entry) above, with H493R counted along it

[5] = system: U-937; assay: Cytotoxicity activity against human U937 cells assessed as reduction in cell viability incubated for 72 hrs by MTT assay; format: cell-based; details: U-937, 72 h
[6] = system: U-87 MG; assay: Cytotoxicity activity against human U87MG cells assessed as reduction in cell viability incubated for 72 hrs by MTT assay; format: cell-based, U-87MG ATCC
[7] = Cytotoxicity activity against human MDA-MB cells assessed as reduction in cell viability incubated for 72 hrs by MTT assay; format: cell-based
[8] = Cytotoxicity activity against human SK-MEL-8 cells assessed as reduction in cell viability incubated for 72 hrs by MTT assay; format: cell-based
[9] = system: A549; assay: Cytotoxicity activity against human A549 cells assessed as reduction in cell viability incubated for 72 hrs by MTT assay; format: cell-based; details: A549, 72 h
[10] = system: WI-38; assay: Cytotoxicity activity against human WI38 cells assessed as reduction in cell viability incubated for 72 hrs by MTT assay; format: cell-based; details: WI-38, 72 h
[11] = system: MCF7; assay: Cytotoxicity activity against human MCF7 cells assessed as reduction in cell viability incubated for 72 hrs by MTT assay; format: cell-based; details: MCF7, 72 h
[12] = system: T98G; assay: Cytotoxicity activity against human T98G cells assessed as reduction in cell viability incubated for 72 hrs by MTT assay; format: cell-based
[13] = system: SNB-19; assay: Cytotoxicity activity against human SNB19 cells assessed as reduction in cell viability incubated for 72 hrs by MTT assay; format: cell-based; details: SNB-19, 72 h
[14] = system: U-87 MG; assay: Potentiation of TMZ-induced cytotoxicity against human U87MG cells assessed as cell viability at 100 uM incubated for 72 hrs in presence of 2000 uM TMZ by MTT assay (reference value: 100%); format: functional, U-87MG ATCC
[15] = system: U-87 MG; assay: Potentiation of TMZ-induced cytotoxicity against human U87MG cells assessed as cell viability at 100 uM incubated for 72 hrs in presence of 2500 uM TMZ by MTT assay (reference value: 100%); format: functional, U-87MG ATCC
[16] = system: SNB-19; assay: Potentiation of TMZ-induced cytotoxicity against human SNB19 cells assessed as cell viability at 100 uM incubated for 72 hrs in presence of 1250 uM TMZ by MTT assay (Rvb =100%); format: functional
[17] = system: SNB-19; assay: Potentiation of TMZ-induced cytotoxicity against human SNB19 cells assessed as cell viability at 75 uM incubated for 72 hrs in presence of 2000 uM TMZ by MTT assay (Rvb =100%); format: functional
[18] = system: U-87 MG; assay: Potentiation of TMZ-induced cytotoxicity against human U87MG cells assessed as reduction in cell viability at 100 uM incubated for 72 hrs in presence of 2500 uM TMZ by MTT assay relative to TMZ alone; format: functional, U-87MG ATCC
[19] = system: SNB-19; assay: Potentiation of TMZ-induced cytotoxicity against human SNB19 cells assessed as reduction in cell viability at 75 uM incubated for 72 hrs in presence of 2000 uM TMZ by MTT assay relative to TMZ alone; format: functional
[20] = system: U-87 MG; assay: Potentiation of TMZ-induced cytotoxicity against human U87MG cells assessed as combination index at 100 uM incubated for 72 hrs in presence of 2000 uM TMZ by MTT assay; format: functional, U-87MG ATCC
[21] = system: U-87 MG; assay: Potentiation of TMZ-induced cytotoxicity against human U87MG cells assessed as combination index at 100 uM incubated for 72 hrs in presence of 2500 uM TMZ by MTT assay; format: functional, U-87MG ATCC
[22] = system: SNB-19; assay: Potentiation of TMZ-induced cytotoxicity against human SNB19 cells assessed as combination index at 100 uM incubated for 72 hrs in presence of 1250 uM TMZ by MTT assay; format: functional
[23] = system: SNB-19; assay: Potentiation of TMZ-induced cytotoxicity against human SNB19 cells assessed as combination index at 75 uM incubated for 72 hrs in presence of 2000 uM TMZ by MTT assay; format: functional
[24] = system: U-87 MG; assay: Potentiation of TMZ-induced cytotoxicity against human U87MG cells assessed as reduction in cell viability at 100 uM incubated for 72 hrs in presence of 2000 uM TMZ by MTT assay relative to TMZ alone; format: functional, U-87MG ATCC
[25] = system: SNB-19; assay: Potentiation of TMZ-induced cytotoxicity against human SNB19 cells assessed as reduction in cell viability at 100 uM incubated for 72 hrs in presence of 1250 uM TMZ by MTT assay relative to TMZ alone; format: functional

| Compound | IC50 [1] [µM] | Activity [2] [%] | Activity [3] [%] | IC50 [4] [µM] | IC50 [5] [µM] | IC50 [6] [µM] | IC50 [7] [µM] | IC50 [8] [µM] | IC50 [9] [µM] | IC50 [10] [µM] | IC50 [11] [µM] | IC50 [12] [µM] | IC50 [13] [µM] | Activity [14] [%] | Activity [15] [%] | Activity [16] [%] | Activity [17] [%] | fold change (FC) [18] | fold change (FC) [19] | CI [20] | also measured |
| --- | --- | --- | --- | --- | --- | --- | --- | --- | --- | --- | --- | --- | --- | --- | --- | --- | --- | --- | --- | --- | --- |
| C=CCNC(=S)NC[C@]1(C)CCC[C@]2(C)c3ccc(C(C)C)cc3CC[C@@H]12 | 0.57 | 104 | 98 | > 50 | 22.2 | > 100 | > 100 | > 100 | 100 | 50 | 10 | > 100 | < 10 | – | – | – | – | – | – | – | – |
| CCNC(=S)NC[C@]1(C)CCC[C@]2(C)c3ccc(C(C)C)cc3CC[C@@H]12 | 2.3 | 100 | 116 | > 50 | 18.7 | > 100 | > 100 | > 100 | > 100 | – | – | > 100 | < 10 | – | – | – | – | – | – | – | – |
| CC(C)c1ccc2c(c1)CC[C@H]1[C@](C)(CNC(=O)Nc3ccccc3)CCC[C@]21C | 0.95 | 106 | 129 | 24.1 | > 100 | > 100 | > 100 | > 100 | > 100 | > 100 | > 100 | > 100 | 17 | – | – | – | – | – | – | – | – |
| CC(C)c1ccc2c(c1)CC[C@H]1[C@](C)(CNC(=S)Nc3ccccc3)CCC[C@]21C | 0.71 | 98 | 116 | 19.9 | > 100 | > 100 | > 100 | > 100 | > 100 | 70 | 26 | – | – | – | – | – | – | – | – | – | – |
| CCNC(=O)NC[C@]1(C)CCC[C@]2(C)c3ccc(C(C)C)cc3CC[C@@H]12 | 3.7 | 100 | 116 | > 50 | 34.8 | > 100 | > 100 | > 100 | > 100 | – | – | > 100 | < 10 | – | – | – | – | – | – | – | – |
| CNC(=S)NC[C@]1(C)CCC[C@]2(C)c3ccc(C(C)C)cc3CC[C@@H]12 | 1.49 | 110 | 114 | > 50 | 16.8 | > 100 | > 100 | > 100 | 19.7 | – | – | 73.3 | < 10 | – | – | – | – | – | – | – | – |

Stronger by IC50 [1], values ahead:

| IC50 [1] [µM] | Activity [2] [%] | Activity [3] [%] | IC50 [4] [µM] | Compound | IC50 [5] [µM] | IC50 [6] [µM] | IC50 [7] [µM] | IC50 [8] [µM] | IC50 [9] [µM] | IC50 [10] [µM] | IC50 [11] [µM] | IC50 [12] [µM] | IC50 [13] [µM] | Activity [14] [%] | Activity [15] [%] | Activity [16] [%] | Activity [17] [%] | fold change (FC) [18] | fold change (FC) [19] | CI [20] | also measured |
| --- | --- | --- | --- | --- | --- | --- | --- | --- | --- | --- | --- | --- | --- | --- | --- | --- | --- | --- | --- | --- | --- |
| 0.5 | 96 | 99 | 39.2 | CC(C)c1ccc2c(c1)CC[C@H]1[C@](C)(CNC(=O)NC3CCCCC3)CCC[C@]21C | > 100 | > 100 | > 100 | > 100 | > 100 | 52 | > 100 | > 100 | < 10 | – | – | – | – | – | – | – | – |
| 0.28 | 93 | 93 | 34.1 | CC(C)c1ccc2c(c1)CC[C@H]1[C@](C)(CNC(=O)Nc3ccc(Cl)cc3)CCC[C@]21C | 15 | > 100 | > 100 | > 100 | > 100 | > 100 | 52 | 21.2 | < 10 | – | – | – | – | – | – | – | – |
| 0.19 | 99 | 142 | 9.3 | CC(C)c1ccc2c(c1)CC[C@H]1[C@](C)(CNC(=O)NCCCCCCNC(=O)NC[C@]3(C)CCC[C@]4(C)c5ccc(C(C)C)cc5CC[C@@H]34)CCC[C@]21C | > 100 | > 100 | > 100 | > 100 | > 100 | > 100 | > 100 | > 100 | > 100 | 109.8 | 59.3 | 88.9 | 70.3 | 1.7 | 1.4 | 1.79 | CI [21]: 0.43; CI [22]: 0.92; CI [23]: 0.15 |
| 0.11 | 83 | 135 | 5.4 | Cc1ccc(NC(=O)NC[C@]2(C)CCC[C@]3(C)c4ccc(C(C)C)cc4CC[C@@H]23)cc1NC(=O)NC[C@]1(C)CCC[C@]2(C)c3ccc(C(C)C)cc3CC[C@@H]12 | > 100 | > 100 | > 100 | > 100 | > 100 | > 100 | > 100 | > 100 | > 100 | 100.7 | 82.1 | 99.5 | 84.4 | 1.2 | 1.2 | 1.03 | CI [21]: 0.63; CI [22]: 0.99; CI [23]: 0.27 |
| 0.1 | 79 | 107 | 19.3 | CC(C)c1ccc2c(c1)CC[C@H]1[C@](C)(CNC(=O)NC34CC5CC(CC(C5)C3)C4)CCC[C@]21C | – | > 100 | > 100 | > 100 | > 100 | – | – | > 100 | > 100 | 72 | 58.2 | 61.3 | 63.7 | 1.7 | 1.6 | 0.44 | fold change (FC) [24]: 1.4; fold change (FC) [25]: 1.6; CI [21]: 0.43; CI [22]: 0.25; CI [23]: 0.13 |
| 0.09 | 92 | 94 | 5.4 | CC(C)c1ccc2c(c1)CC[C@H]1[C@](C)(CNC(=O)NCC3(C)CC(NC(=O)NC[C@]4(C)CCC[C@]5(C)c6ccc(C(C)C)cc6CC[C@@H]45)CC(C)(C)C3)CCC[C@]21C (some centres not stated) | > 100 | > 100 | > 100 | > 100 | > 100 | > 100 | > 100 | > 100 | > 100 | 109.2 | 90.9 | 97.3 | 89 | 1.1 | 1.1 | 1.7 | CI [21]: 0.77; CI [22]: 0.97; CI [23]: 0.34 |
